Measured values from ChEMBL document CHEMBL3632499, “Synthesis and Antiproliferative Activity Evaluation of the Disulfide-Containing Cyclic Peptide Thiochondrilline C and Derivatives” (J Nat Prod, 2015).

Assays:
[1] = system: CCRF-CEM; assay: Antiproliferative activity against human CCRF-CEM cells; format: functional
Summary of the method: (§1)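 Profiled in the National Cancer Institute 60 cancer cell line screen. Reported GI50 is the concentration giving 50% growth inhibition, TGI the concentration giving total growth inhibition, and LC50 the concentration giving 50% net cell killing. Values are averages ± SEM from two independent determinations.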

[2] = system: A549; assay: Antiproliferative activity against human A549/ATCC cells; format: functional; summary of the method: as §1
[3] = system: HOP-62; assay: Antiproliferative activity against human HOP62 cells; format: functional; summary of the method: as §1
[4] = system: SW-620; assay: Antiproliferative activity against human SW620 cells; format: functional
Summary of the method: (§2)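 Run in the National Cancer Institute 60 cancer cell line panel. Read-outs: GI50, the concentration causing 50% growth inhibition; TGI, the concentration causing total growth inhibition; LC50, the concentration causing 50% net cell killing. Values are averages ± SEM from two independent determinations.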

[5] = system: SK-OV-3; assay: Antiproliferative activity against human SKOV3 cells; format: functional; summary of the method: as §1
[6] = system: MDA-MB-435; assay: Antiproliferative activity against human MDA-MB-435 cells; format: functional; summary of the method: as §1
[7] = system: OVCAR-8; assay: Antiproliferative activity against human OVCAR8 cells; format: functional; summary of the method: as §1
[8] = system: OVCAR-4; assay: Antiproliferative activity against human OVCAR4 cells; format: functional; summary of the method: as §1
[9] = Apparent permeability of the compound from basolateral to apical side in human Caco2 cells; format: ADME, cell-based; conditions: Caco-2
[10] = system: SF-268; assay: Antiproliferative activity against human SF268 cells; format: functional; summary of the method: as §1
[11] = system: M14; assay: Antiproliferative activity against human M14 cells; format: functional; summary of the method: as §1
[12] = system: SN12C; assay: Antiproliferative activity against human SN12C cells; format: functional; summary of the method: as §1
[13] = Antiproliferative activity against human MOLT4 cells; format: functional; summary of the method: as §1
[14] = system: NCI-H23; assay: Antiproliferative activity against human NCI-H23 cells; format: functional; summary of the method: as §1
[15] = Apparent permeability of the compound from apical to basolateral side in human Caco2 cells; format: ADME, cell-based; conditions: Caco-2
[16] = system: OVCAR-5; assay: Antiproliferative activity against human OVCAR5 cells; format: functional; summary of the method: as §1
[17] = system: MDA-MB-231; assay: Antiproliferative activity against human MDA-MB-231 cells; format: functional; summary of the method: as §1
[18] = system: 786-0; assay: Antiproliferative activity against human 786-0 cells; format: functional; summary of the method: as §1
[19] = system: PC-3; assay: Antiproliferative activity against human PC3 cells; format: functional; summary of the method: as §1
[20] = system: SR; assay: Antiproliferative activity against human SR cells; format: functional; summary of the method: as §2
[21] = Antiproliferative activity against human RPMI8226 cells; format: functional; summary of the method: as §1
[22] = Antiproliferative activity against human Hs 578T cells; format: functional; summary of the method: as §1
[23] = Antiproliferative activity against human BT549 cells; format: functional; summary of the method: as §1
[24] = Antiproliferative activity against human RXF393 cells; format: functional; summary of the method: as §1
[25] = Antiproliferative activity against human SF295 cells; format: functional; summary of the method: as §1
[26] = Antiproliferative activity against human EKVX cells; format: functional; summary of the method: as §1
[27] = system: NCI-H522; assay: Antiproliferative activity against human NCI-H522 cells; format: functional; summary of the method: as §1
[28] = Antiproliferative activity against human HOP92 cells; format: functional; summary of the method: as §1
[29] = system: U-251; assay: Antiproliferative activity against human U251 cells; format: functional; summary of the method: as §2
[30] = system: HCT-116; assay: Antiproliferative activity against human HCT116 cells; format: functional; summary of the method: as §1
[31] = system: MCF7; assay: Antiproliferative activity against human MCF7 cells; format: functional; summary of the method: as §1
[32] = Half life in mouse liver microsomes; format: ADME
[33] = system: SNB-19; assay: Antiproliferative activity against human SNB19 cells; format: functional; summary of the method: as §2
[34] = read-out: LC50 (the source's name)

`C[C@H](NC(=O)[C@@H]1CSSC[C@@H](NC(=O)c2nc3ccccc3cc2O)C(=O)NCC(=O)N1C)c1ccccc1` showed a GI50 [1] of 1.9 µM, a TGI [1] of 10.5 µM and a CC50 [1, 34] of over 50 µM. The GI50 [2] was 7.1 µM, the TGI [2] was 15.7 µM and the CC50 [2, 34] was 35.3 µM. It also gave a GI50 [3] of 12.2 µM, a TGI [3] of 21 µM and a CC50 [3, 34] of 36.8 µM. For the same compound, the GI50 [4] was 1.9 µM, the TGI [4] was 6.3 µM and the CC50 [4, 34] was 33.2 µM. For the same compound, the GI50 [5] was 5.8 µM, the TGI [5] was 21.3 µM and the CC50 [5, 34] was over 50 µM. It also gave a GI50 [6] of 0.8 µM, a TGI [6] of 6.6 µM and a CC50 [6, 34] of 22 µM. For the same compound, the GI50 [7] was 5.2 µM, the TGI [7] was 17.8 µM and the CC50 [7, 34] was over 50 µM. For the same compound, the GI50 [8] was 8 µM, the TGI [8] was 18.4 µM and the CC50 [8, 34] was 42.4 µM. It also gave a Papp B→A [9] of 0.62 nm/s, a GI50 [10] of 0.4 µM and a TGI [10] of 11.1 µM. It also gave a CC50 [10, 34] of 35.6 µM, a GI50 [11] of 0.3 µM and a TGI [11] of 10.3 µM. It also gave a CC50 [11, 34] of over 50 µM, a GI50 [12] of 5.6 µM and a TGI [12] of 14.1 µM. It also gave a CC50 [12, 34] of 35.4 µM, a GI50 ([13]; MOLT-4) of 0.9 µM and a TGI ([13]; MOLT-4) of 3.3 µM. It also gave a CC50 ([13]; MOLT-4, read-out: LC50 (the source's name)) of over 50 µM, a GI50 [14] of 5.2 µM and a TGI [14] of 12.6 µM. For the same compound, the CC50 [14, 34] was 29.7 µM, the Papp A→B [15] was 0.11 nm/s and the GI50 [16] was 5.2 µM. The TGI [16] was 12.6 µM, the CC50 [16, 34] was 29.6 µM and the GI50 [17] was 1.9 µM. For the same compound, the TGI [17] was 7.9 µM, the CC50 [17, 34] was 26 µM and the GI50 [18] was 2.5 µM. For the same compound, the TGI [18] was 9.8 µM, the CC50 [18, 34] was 33.5 µM and the GI50 [19] was 6.1 µM. For the same compound, the TGI [19] was 13.5 µM, the CC50 [19, 34] was 30.3 µM and the GI50 [20] was 0.2 µM. For the same compound, the TGI [20] was 1.2 µM, the CC50 [20, 34] was over 50 µM and the GI50 ([21]; RPMI-8226) was 5.7 µM. For the same compound, the TGI ([21]; RPMI-8226) was 21.6 µM, the CC50 ([21]; RPMI-8226, read-out: LC50 (the source's name)) was over 50 µM and the GI50 [22] was 11.3 µM. The TGI [22] was 34.5 µM, the CC50 [22, 34] was over 50 µM and the GI50 ([23]; BT-549) was 6.9 µM. For the same compound, the TGI ([23]; BT-549) was 16.1 µM, the CC50 ([23]; BT-549, read-out: LC50 (the source's name)) was 37.6 µM and the GI50 ([24]; RXF 393) was 1.3 µM. For the same compound, the TGI ([24]; RXF 393) was 3.1 µM, the CC50 ([24]; RXF 393, read-out: LC50 (the source's name)) was 13 µM and the GI50 ([25]; SF-295) was 7.4 µM. The TGI ([25]; SF-295) was 16.3 µM, the CC50 ([25]; SF-295, read-out: LC50 (the source's name)) was 35.8 µM and the GI50 [26] was 3.8 µM. The TGI [26] was 11.8 µM, the CC50 [26, 34] was 31.4 µM and the GI50 [27] was 3.6 µM. It also gave a TGI [27] of 10.5 µM, a CC50 [27, 34] of 29.1 µM and a GI50 ([28]; HOP-92) of 9.7 µM. For the same compound, the TGI ([28]; HOP-92) was 18.6 µM, the CC50 ([28]; HOP-92, read-out: LC50 (the source's name)) was 35.6 µM and the GI50 [29] was 2.5 µM. The TGI [29] was 7.7 µM, the CC50 [29, 34] was 20.4 µM and the GI50 [30] was 1.8 µM. For the same compound, the TGI [30] was 6 µM, the CC50 [30, 34] was 18.3 µM and the GI50 [31] was 0.9 µM. It also gave a TGI [31] of 2.6 µM, a CC50 [31, 34] of 16.1 µM and a half-life [32] of 27 min. The GI50 [33] was 7.3 µM and the TGI [33] was 19.5 µM.
